From ChEMBL document CHEMBL5365542, “Difluoromethyl-1,3,4-oxadiazoles Are Selective, Mechanism-Based, and Essentially Irreversible Inhibitors of Histone Deacetylase 6” (J Med Chem, 2023)
Active and inactive are the calls of the source. The calls are words filed in the database; no cut-off is given here.

Tests used:
[1] = target: Histone deacetylase 4 (Homo sapiens) (UniProt P56524); assay: Inhibition of N-terminal GST-tagged/C-terminal His-tagged human HDAC4 (627 to 1084 residues) expressed in Sf9 insect cells using Boc-Lys(Tfa)-AMC as fluorogenic substrate at 10 uM preincubated for 60 mins followed by substrate addition and measured after 90 mins by microplate reader analysis relative to control; details: time 150.0 min
Histone deacetylase 4 (Homo sapiens), sequence (P56524 whole entry, the tested form may be a part): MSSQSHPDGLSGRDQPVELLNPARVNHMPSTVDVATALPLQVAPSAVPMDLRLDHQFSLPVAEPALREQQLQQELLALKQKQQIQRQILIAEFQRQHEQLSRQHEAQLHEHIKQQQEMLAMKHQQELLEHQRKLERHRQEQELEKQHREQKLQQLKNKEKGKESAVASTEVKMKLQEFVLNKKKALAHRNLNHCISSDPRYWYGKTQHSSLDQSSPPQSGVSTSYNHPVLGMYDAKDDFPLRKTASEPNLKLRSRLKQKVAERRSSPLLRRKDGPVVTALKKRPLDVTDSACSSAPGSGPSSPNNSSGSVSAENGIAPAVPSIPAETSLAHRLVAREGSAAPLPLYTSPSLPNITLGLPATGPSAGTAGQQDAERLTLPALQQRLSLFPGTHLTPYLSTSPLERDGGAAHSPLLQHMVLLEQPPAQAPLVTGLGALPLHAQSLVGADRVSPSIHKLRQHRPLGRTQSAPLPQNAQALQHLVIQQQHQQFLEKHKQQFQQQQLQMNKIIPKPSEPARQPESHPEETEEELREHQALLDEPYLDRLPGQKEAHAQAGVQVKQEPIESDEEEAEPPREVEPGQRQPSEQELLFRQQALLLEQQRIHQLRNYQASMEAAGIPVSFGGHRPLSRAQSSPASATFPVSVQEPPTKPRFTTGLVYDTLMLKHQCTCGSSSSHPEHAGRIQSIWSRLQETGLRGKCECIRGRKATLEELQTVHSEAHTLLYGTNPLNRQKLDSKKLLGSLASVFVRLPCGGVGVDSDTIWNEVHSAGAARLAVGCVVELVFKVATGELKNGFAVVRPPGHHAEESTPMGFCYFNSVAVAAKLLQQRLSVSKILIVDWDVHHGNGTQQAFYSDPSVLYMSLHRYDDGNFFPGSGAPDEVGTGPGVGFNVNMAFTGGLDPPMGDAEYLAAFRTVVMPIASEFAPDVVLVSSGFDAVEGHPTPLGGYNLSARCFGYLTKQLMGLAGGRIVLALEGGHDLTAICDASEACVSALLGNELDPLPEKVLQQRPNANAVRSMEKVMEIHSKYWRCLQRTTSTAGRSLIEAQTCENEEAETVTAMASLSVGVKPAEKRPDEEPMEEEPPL
Summary of the method: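 Recombinant human HDAC4 was preincubated with inhibitor for 60 min at 25 °C in Tris-HCl pH 8.0/BSA buffer. Boc-Lys(Tfa)-AMC (42.86 μM solution) was then added for 90 min at 37 °C, followed by trypsin for 30 min at 37 °C. Fluorescence was read at ex 355/em 460. Tested at least twice in duplicate.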

[2] = target: T1, Protein deacetylase HDAC6 (Homo sapiens, UniProt Q9UBN7); assay: Inhibition of N-terminal GST tagged human recombinant HDAC6 (1 to 1215 residues) expressed in Sf9 insect cells using Z-Lys(Ac)-AMC as fluorogenic substrate preincubated for 2 hrs followed by substrate addition and measured after 90 mins by microplate reader analysis
T1 sequence (Q9UBN7 whole entry): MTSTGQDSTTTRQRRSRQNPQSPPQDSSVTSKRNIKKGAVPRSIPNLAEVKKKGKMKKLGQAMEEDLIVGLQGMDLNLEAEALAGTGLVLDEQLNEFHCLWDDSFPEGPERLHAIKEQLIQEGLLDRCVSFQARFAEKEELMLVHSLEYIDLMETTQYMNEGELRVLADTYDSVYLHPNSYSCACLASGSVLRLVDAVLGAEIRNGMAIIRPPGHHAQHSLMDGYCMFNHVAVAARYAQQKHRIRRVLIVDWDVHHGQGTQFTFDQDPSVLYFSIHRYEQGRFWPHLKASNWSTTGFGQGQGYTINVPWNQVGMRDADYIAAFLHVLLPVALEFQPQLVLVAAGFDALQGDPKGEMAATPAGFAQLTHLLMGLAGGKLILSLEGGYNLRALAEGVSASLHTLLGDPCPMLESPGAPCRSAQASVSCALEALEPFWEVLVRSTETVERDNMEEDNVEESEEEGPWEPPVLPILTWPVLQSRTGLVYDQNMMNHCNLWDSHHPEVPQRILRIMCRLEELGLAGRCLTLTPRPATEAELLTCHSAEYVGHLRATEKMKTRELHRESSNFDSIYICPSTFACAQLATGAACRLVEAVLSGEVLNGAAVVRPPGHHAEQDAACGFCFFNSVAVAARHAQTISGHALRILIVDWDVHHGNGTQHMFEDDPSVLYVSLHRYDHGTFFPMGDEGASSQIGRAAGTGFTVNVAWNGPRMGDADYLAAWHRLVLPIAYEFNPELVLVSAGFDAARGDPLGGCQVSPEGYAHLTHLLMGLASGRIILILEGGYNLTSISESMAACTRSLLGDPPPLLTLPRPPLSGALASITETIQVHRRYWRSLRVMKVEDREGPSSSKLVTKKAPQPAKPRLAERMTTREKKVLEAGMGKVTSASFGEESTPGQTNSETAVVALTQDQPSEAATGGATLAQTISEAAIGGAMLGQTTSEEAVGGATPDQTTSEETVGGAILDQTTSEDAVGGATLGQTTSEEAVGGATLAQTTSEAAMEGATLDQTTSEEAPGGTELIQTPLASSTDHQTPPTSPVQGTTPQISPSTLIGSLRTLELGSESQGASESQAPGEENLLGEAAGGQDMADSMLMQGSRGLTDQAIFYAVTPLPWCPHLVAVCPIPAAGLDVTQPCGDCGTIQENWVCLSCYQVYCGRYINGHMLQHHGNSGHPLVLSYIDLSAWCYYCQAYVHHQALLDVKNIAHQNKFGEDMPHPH

[3] = test system: T2, Histone deacetylase 6 (Danio rerio), F8W4B7 [H574A]; assay: Irreversible inhibition of Danio rerio HDAC6 H574A mutant catalytic domain 2 assessed as enzyme catalysed ring opening by measuring reduction in 2-(Benzylamino)pyrimidine-5-carbohydrazide formation at 100 uM incubated overnight by LC-MS analysis
T2 sequence (whole entry): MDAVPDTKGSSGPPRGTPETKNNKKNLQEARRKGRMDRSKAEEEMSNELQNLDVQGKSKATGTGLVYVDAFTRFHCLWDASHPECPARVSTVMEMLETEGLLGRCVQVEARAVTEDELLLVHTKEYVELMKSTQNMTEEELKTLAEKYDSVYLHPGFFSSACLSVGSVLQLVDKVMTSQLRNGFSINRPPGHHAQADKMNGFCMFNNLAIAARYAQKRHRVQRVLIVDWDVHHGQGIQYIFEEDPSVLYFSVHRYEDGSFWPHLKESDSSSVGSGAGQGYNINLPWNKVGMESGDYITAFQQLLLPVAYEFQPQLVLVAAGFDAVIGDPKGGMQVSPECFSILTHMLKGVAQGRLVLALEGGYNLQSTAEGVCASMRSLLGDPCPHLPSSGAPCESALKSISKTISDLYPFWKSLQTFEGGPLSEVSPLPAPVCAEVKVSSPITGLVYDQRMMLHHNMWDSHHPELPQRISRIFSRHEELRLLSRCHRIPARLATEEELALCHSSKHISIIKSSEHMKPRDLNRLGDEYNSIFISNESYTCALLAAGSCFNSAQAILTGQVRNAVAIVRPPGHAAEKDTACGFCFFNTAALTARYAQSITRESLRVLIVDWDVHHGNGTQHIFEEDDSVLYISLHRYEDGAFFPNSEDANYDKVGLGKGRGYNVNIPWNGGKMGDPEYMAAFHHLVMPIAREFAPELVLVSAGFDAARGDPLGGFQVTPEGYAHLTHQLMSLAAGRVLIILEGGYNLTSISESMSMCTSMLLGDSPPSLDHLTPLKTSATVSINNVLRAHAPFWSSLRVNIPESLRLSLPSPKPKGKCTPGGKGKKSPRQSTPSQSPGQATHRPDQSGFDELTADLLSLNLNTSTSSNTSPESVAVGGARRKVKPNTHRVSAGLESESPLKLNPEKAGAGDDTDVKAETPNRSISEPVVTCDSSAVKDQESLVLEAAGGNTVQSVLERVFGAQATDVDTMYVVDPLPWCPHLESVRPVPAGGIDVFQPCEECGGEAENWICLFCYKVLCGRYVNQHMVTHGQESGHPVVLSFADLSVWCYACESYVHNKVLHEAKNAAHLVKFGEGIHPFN
Summary of the method: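 Zebrafish HDAC6 CD2 mutants were made by site-directed mutagenesis and expressed in BL21(DE3). Enzyme at 50 μM was incubated overnight with 100 μM inhibitor in 50 mM HEPES pH 7.5, 100 mM KCl, 1 mM TCEP, 5% glycerol; an enzyme-free control was included. Protein was methanol-precipitated and filtered, and products were analysed by C18 UPLC-MS with a 2-min gradient.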

SMILES | inhibition [1] [%] | IC50 [2] [nM] | inhibition [3]
FC(F)c1nnc(-c2cnc(NCc3ccccc3)nc2)o1 | < 15 | 129 | Active
FC(F)(F)c1nnc(-c2cnc(NCc3ccccc3)nc2)o1 | < 15 | 601 | Active
